# pIC50: −log10 of the molar value.
# Legend:
# [1] = target: T1, hOAT3 (Homo sapiens, UniProt Q8TCC7); assay: Inhibition of 3H-ES uptake in S2-hOAT3 cells; assay type: in vitro ADME; details: for inhibition of the activity of hOAT3: 100 μmol/L IPT, ISP, 100 μg/mL AD extract, substrate 3H-ES
# T1 sequence (Q8TCC7 1-542): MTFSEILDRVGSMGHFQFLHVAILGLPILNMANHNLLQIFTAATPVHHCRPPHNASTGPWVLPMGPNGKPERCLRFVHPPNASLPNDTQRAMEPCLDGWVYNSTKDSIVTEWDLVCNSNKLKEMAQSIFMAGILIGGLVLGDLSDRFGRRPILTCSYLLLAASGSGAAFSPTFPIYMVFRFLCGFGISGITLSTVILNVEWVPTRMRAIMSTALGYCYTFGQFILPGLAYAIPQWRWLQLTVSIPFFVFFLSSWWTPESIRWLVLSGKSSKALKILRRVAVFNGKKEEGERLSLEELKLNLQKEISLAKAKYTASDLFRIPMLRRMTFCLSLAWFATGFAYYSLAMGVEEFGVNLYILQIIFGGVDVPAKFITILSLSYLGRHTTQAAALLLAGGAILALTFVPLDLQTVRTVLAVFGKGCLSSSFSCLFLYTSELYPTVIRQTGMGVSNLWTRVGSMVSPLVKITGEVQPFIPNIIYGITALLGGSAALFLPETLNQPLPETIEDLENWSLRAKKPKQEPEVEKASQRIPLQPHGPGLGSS
# How it was run: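 Test compounds were made as DMSO stocks (20 mmol/L, or 10 mg/mL for extract) and diluted in PBS to a final DMSO below 0.5%. Cells were exposed at 37 °C to probe plus or minus test compound. The probe was 5 μmol/L ¹⁴C-PAH for 5 min (hOAT1) or 50 nmol/L ³H-estrone sulfate for 2 min (hOAT3, hOATP2B1). Screens used 100 μmol/L (extract 100 mg/L); IC50 came from varied concentrations. Cells were then given three cold DPBS washes, lysed in 0.1 mol/L NaOH and read by scintillation counting. Data are mean ± SD, n = 3.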
# [2] = target: T2, hOATP1B3 (Homo sapiens, UniProt Q9NPD5); assay: Inhibition of 3H-ES uptake in HEK293-hOATP1B3 cells; assay type: in vitro ADME; details: 100 μmol/L IPT, ISP; 100 μg/mL AD extract; substrate 3H-ES
# T2 sequence (Q9NPD5 1-702): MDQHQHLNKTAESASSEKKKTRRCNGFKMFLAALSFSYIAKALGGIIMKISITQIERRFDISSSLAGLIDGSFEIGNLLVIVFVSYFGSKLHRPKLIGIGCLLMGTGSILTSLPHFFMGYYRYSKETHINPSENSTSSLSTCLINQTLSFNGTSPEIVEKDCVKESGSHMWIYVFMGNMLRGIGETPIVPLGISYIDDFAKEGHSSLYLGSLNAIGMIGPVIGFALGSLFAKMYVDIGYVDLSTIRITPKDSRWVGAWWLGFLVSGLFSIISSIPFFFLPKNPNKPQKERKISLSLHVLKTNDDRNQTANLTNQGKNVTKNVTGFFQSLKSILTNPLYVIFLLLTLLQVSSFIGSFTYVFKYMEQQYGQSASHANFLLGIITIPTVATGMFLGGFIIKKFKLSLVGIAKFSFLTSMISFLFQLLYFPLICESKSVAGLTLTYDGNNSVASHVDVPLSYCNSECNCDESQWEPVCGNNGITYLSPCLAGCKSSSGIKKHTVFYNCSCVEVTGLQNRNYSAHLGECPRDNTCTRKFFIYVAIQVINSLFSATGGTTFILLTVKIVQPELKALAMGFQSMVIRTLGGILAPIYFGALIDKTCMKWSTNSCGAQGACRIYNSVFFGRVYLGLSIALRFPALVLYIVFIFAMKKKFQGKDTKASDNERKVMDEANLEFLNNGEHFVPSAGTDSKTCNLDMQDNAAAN
# How it was run: (§1)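 HEK293 cells stably overexpressing the human transporter, grown in DMEM with 10% FBS and penicillin/streptomycin at 5% CO₂, then seeded in 24-well plates and used at confluence. Cells incubated at 37 °C for 2 min with 50 nmol/L ³H-estrone sulfate, with or without test compound or extract; final DMSO below 0.5%. Stopped by three cold DPBS washes, lysed in 0.1 mol/L NaOH, and counted by liquid scintillation (DPM).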
# [3] = target: T3, hOATP1B1 (Homo sapiens, UniProt Q9Y6L6); assay: Inhibition of 3H-ES uptake in HEK293-hOATP1B1 cells; assay type: in vitro ADME; details: 100 μmol/L IPT, ISP; 100 μg/mL AD extract; substrate 3H-ES
# T3 sequence (Q9Y6L6 1-691): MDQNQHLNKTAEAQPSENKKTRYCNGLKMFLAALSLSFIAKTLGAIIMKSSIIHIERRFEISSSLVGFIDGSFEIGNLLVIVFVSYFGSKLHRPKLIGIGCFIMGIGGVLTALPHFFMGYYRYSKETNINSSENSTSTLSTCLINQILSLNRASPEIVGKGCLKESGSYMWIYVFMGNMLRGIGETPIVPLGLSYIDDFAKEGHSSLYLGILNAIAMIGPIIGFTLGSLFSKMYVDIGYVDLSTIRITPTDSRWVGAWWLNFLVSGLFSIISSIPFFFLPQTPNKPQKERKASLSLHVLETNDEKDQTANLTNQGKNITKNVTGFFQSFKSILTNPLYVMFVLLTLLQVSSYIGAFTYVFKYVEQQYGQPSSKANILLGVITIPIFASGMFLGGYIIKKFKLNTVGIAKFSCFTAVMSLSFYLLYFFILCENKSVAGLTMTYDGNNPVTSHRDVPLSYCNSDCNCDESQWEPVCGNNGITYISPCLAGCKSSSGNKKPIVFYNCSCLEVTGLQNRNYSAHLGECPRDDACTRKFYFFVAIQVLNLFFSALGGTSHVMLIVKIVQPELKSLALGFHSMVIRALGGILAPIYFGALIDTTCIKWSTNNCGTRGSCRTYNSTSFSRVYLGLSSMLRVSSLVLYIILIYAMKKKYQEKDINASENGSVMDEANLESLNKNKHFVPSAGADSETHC
# How it was run: as §1
# [4] = target: T2, hOATP1B3; assay: Cellular uptake and kinetics in HEK293-hOATP1B3 vs Mock cells; assay type: in vitro ADME; details: 100 μmol/L, substrate if >2-fold of wild type
# How it was run: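 Transfected cells and matching Mock cells were seeded at 2 × 10⁵ cells/mL and grown 2 days. After a DPBS (pH 7.4) wash and 10 min preincubation at 37 °C, cells took up 100 μmol/L test compound for 2–5 min at 37 °C. Uptake was stopped with three ice-cold DPBS washes, followed by methanol extraction and HPLC–MS. Values were normalised to BCA protein and compared with Mock.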
# [5] = tested on: mOatp1b2; assay: qRT-PCR of mOatp1b2 mRNA in liver of treated mice; assay type: in vivo; details: mice given 20 mg/kg TDE with 20 mg/kg IPT, ISP or 200 mg/kg AD extract, 4 h
Structure (SMILES),pIC50 [1],inhibition of the activity of hOAT3 [1],inhibition to hOATP1B3 [2],inhibition to hOATP1B1 [3],accumulation in HEK293-hOATP1B3 vs HEK293 wild type [4],"mRNA level of mOatp1b2 decreased to, compared to TDE alone [5] [%]"
"CC(C)=CCOc1c2occc2cc2ccc(=O)oc12 [IPT, imperatorin]",5.56,significantly inhibited,weak or no inhibition,weak or no inhibition,no significant differences,61
"CC(C)=CCOc1c2ccoc2cc2oc(=O)ccc12 [ISP, isoimperatorin]",4.93,significantly inhibited,weak or no inhibition,weak or no inhibition,no significant differences,50

# Source: PMC7564327 (Acta Pharmaceutica Sinica. B, 2020)
